14 molecules from ChEMBL document CHEMBL1165849, “New structures and bioactivity properties of jasplakinolide (jaspamide) analogues from marine sponges” (2010) can be followed below.

Activity calls are given as the source filed them. The rule behind the calls is not given here. Bounds are passed on as bounds.

For experiment [1], the system named is MCF7. Nature of the experiment: Growth inhibition of human MCF7 cells by sulforhodamine B assay. Type of experiment: functional.
For experiment [2], the system named is HCT-116. Nature of the experiment: Growth inhibition of human HCT116 cells by sulforhodamine B assay. Type of experiment: functional.
Experiment [3] concerns HeLa. Nature of the experiment: Cytotoxicity against human HeLa cells at 80 nM after 34 hrs by microfilament disruption assay. Type of experiment: functional, cell-based.
For experiment [4], the system named is HCT-15. The experiment can be described thus: Growth inhibition of human HCT15 cells by sulforhodamine B assay. Type of experiment: functional. Summed up: (§1)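 Tested by NCI in the NCI-DTP 60 cell line panel screen; GI50 was derived, with TGI and LC50 from the same data.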
Experiment [5] concerns 786-0. Nature of the experiment: Growth inhibition of human 786-0 cells by sulforhodamine B assay. Type of experiment: functional. In outline:
as §1

Experiment [6] has as its system HOP-62. Nature of the experiment: Growth inhibition of human HOP62 cells by sulforhodamine B assay. Type of experiment: functional. Summed up: as §1
The test system of experiment [7] is SF-539. Nature of the experiment: Growth inhibition of human SF539 cells by sulforhodamine B assay. Type of experiment: functional. In outline:
as §1

Experiment [8] in a line: Growth inhibition of human […] cells by sulforhodamine B assay. Type of experiment: functional. Summed up:
as §1

The subject of experiment [9] is M14. Nature of the experiment: Growth inhibition of human M14 cells by sulforhodamine B assay. Type of experiment: functional. Summed up: as §1
Experiment [10] deals with OVCAR-3. Nature of the experiment: Growth inhibition of human OVCAR-3 cells by sulforhodamine B assay. Type of experiment: functional. In outline: as §1

For `C/C1=C\[C@H](C)C[C@H](C)OC(=O)C[C@H](c2ccc(O)cc2)NC(=O)[C@@H](C[C@@]2(O)C(=O)Nc3ccccc32)N(C)C(=O)C(C)NC(=O)[C@@H](C)C1` (stereo partly specified), the GI50 in [1] (Homo sapiens, MCF7) was > 10000 nM; in experiment [2] (Homo sapiens, HCT-116), > 10000 nM. In experiment [3], the result was inactive.
Take `C/C1=C\[C@H](C)C[C@H](C)OC(=O)C[C@H](c2ccc(O)cc2)NC(=O)[C@@H](Cc2c(Br)[nH]c3ccccc23)N(C)C(=O)[C@H](C)NC(=O)CC1`: in experiment [3], the result was Active.
Take `C/C1=C\[C@H](C)C[C@H](C)OC(=O)C[C@H](c2ccc(O)cc2)NC(=O)[C@@H](Cc2ncnc3ccccc23)N(C)C(=O)C(C)NC(=O)[C@@H](C)C1` (stereo partly specified): in experiment [3], the result was inactive.
As for `C=C1C[C@H](C)C(=O)N[C@@H](C)C(=O)N(C)[C@H](CC2(OC)OC(=O)Nc3ccccc32)C(=O)N[C@@H](c2ccc(O)cc2)CC(=O)O[C@@H](C)C[C@@H](C)C1=O` (stereo partly specified), the outcome in experiment [3] was inactive.
As for `C=C1C[C@H](C)C(=O)N[C@@H](C)C(=O)N(C)[C@H](Cc2c(Br)[nH]c3ccccc23)C(=O)N[C@@H](c2ccc(O)cc2)CC(=O)O[C@@H](C)C[C@@H](C)[C@@H]1O`, the outcome in experiment [3] was inactive.
In the case of `C=C1C[C@H](C)C(=O)N[C@@H](C)C(=O)N(C)[C@H](Cc2c(Br)[nH]c3ccccc23)C(=O)N[C@@H](c2ccc(O)cc2)CC(=O)O[C@@H](C)C[C@@H](C)[C@H]1O`, in experiment [3], the result was inactive.
For the molecule `COC1(C[C@@H]2C(=O)N[C@@H](c3ccc(O)cc3)CC(=O)O[C@@H](C)C[C@@H](C)/C=C(\C)C[C@H](C)C(=O)N[C@@H](C)C(=O)N2C)OC(=O)Nc2ccccc21` (stereo in doubt; 5), the result in experiment [3] was inactive.
Turning to `COC1(C[C@@H]2C(=O)N[C@@H](c3ccc(O)cc3)CC(=O)O[C@@H](C)C[C@@H](C)/C=C(\C)C[C@H](C)C(=O)N[C@@H](C)C(=O)N2C)OC(=O)Nc2ccccc21` (stereo in doubt; 5) [JASPLAKINOLIDEP], the GI50 in experiment [1] came to 4900 nM; in experiment [2] (Homo sapiens, HCT-116), 350 nM.
In the case of `COC1(C[C@@H]2C(=O)N[C@@H](c3ccc(O)cc3)CC(=O)O[C@@H](C)C[C@@H](C)/C=C(\C)C[C@H](C)C(=O)N[C@@H](C)C(=O)N2C)OC(=O)Nc2ccccc21` (stereo in doubt; 6), in [3], the outcome was inactive.
Turning to `COC1(C[C@@H]2C(=O)N[C@@H](c3ccc(O)cc3)CC(=O)O[C@@H](C)C[C@@H](C)/C=C(\C)C[C@H](C)C(=O)N[C@@H](C)C(=O)N2C)OC(=O)Nc2ccccc21` (stereo in doubt; 6) [JASPLAKINOLIDEP], the GI50 in experiment [1] came to 2400 nM; in experiment [2], 380 nM.
As for `C/C1=C\[C@H](C)C[C@H](C)OC(=O)C[C@H](c2ccc(O)cc2)NC(=O)[C@@H](Cc2c(Br)[nH]c3ccccc23)N(C)C(=O)[C@H](CO)NC(=O)[C@@H](C)C1` [JASPAMIDE E], the GI50 in [1] (Homo sapiens, MCF7) turned out to be 180 nM; in [4], 970 nM; in [2] (Homo sapiens, HCT-116), 140 nM; in experiment [5], 180 nM; in [6] it was 140 nM; in experiment [7] it was 170 nM. Besides, the GI50 in experiment [8] turned out to be 22 nM; in experiment [9] it was 78 nM; in experiment [10], 530 nM. Besides, the result in experiment [3] was inactive.
Turning to `C/C1=C\[C@H](C)C[C@H](C)OC(=O)C[C@H](c2ccc(O)cc2)NC(=O)[C@@H](Cc2c(Br)[nH]c3ccccc23)N(C)C(=O)[C@H](C)NC(=O)[C@@H](C)C1` [JASPAMIDE], the 50% growth inhibitory concentration (GI50) in [4] was 690 nM; in [2] (Homo sapiens, HCT-116), 100 nM; in experiment [5] it was 20 nM; in experiment [6] it was 150 nM; in [7] it was 300 nM; in [8], 31 nM. The GI50 was 56 nM in [9] and 40 nM in experiment [10]. Further, the result in experiment [3] was Active.
Regarding `C=C1C[C@H](C)C(=O)N[C@@H](C)C(=O)N(C)[C@H](Cc2c(Br)[nH]c3ccccc23)C(=O)N[C@@H](c2ccc(O)cc2)CC(=O)O[C@@H](C)C[C@@H](C)C1=O` [JASPLAKINOLIDE B], the GI50 was 130 nM in experiment [1] (Homo sapiens, MCF7); 6600 nM in experiment [4]; < 1 nM in experiment [2] (Homo sapiens, HCT-116); 510 nM in [5]; 140 nM in experiment [6]; 64 nM in experiment [7]. In addition, the results for the GI50 in experiment [8], in experiment [9] and in [10] were 1.9 nM, 53 nM and 110 nM, respectively. The outcome in experiment [3] was inactive.
Regarding `C/C1=C\[C@H](C)C[C@H](C)OC(=O)C[C@H](c2ccc(O)cc2)NC(=O)[C@@H](C[C@]2(O)C(=O)Nc3ccccc32)N(C)C(=O)C(C)NC(=O)[C@@H](C)C1` (stereo partly specified) [JASPLAKINOLIDE S], the GI50 in experiment [1] (Homo sapiens, MCF7) amounted to 2300 nM; in experiment [2] (Homo sapiens, HCT-116) it was 810 nM. For the same molecule, the outcome in experiment [3] was inactive.
